The text below walks through data of ChEMBL document CHEMBL4007435, “A Rational Design of a Selective Inhibitor for Kv1.1 Channels Prevalent in Demyelinated Nerves That Improves Their Impaired Axonal Conduction” (J Med Chem, 2017).

The source made the active and inactive calls. The calls are words filed in the database; no cut-off is given here.

In data set [1] the target is T1, Potassium voltage-gated channel subfamily A member 1 (Homo sapiens, UniProt Q09470). Briefly: Inhibition of Kv1.1 (unknown origin).
T1 sequence (Q09470 whole entry): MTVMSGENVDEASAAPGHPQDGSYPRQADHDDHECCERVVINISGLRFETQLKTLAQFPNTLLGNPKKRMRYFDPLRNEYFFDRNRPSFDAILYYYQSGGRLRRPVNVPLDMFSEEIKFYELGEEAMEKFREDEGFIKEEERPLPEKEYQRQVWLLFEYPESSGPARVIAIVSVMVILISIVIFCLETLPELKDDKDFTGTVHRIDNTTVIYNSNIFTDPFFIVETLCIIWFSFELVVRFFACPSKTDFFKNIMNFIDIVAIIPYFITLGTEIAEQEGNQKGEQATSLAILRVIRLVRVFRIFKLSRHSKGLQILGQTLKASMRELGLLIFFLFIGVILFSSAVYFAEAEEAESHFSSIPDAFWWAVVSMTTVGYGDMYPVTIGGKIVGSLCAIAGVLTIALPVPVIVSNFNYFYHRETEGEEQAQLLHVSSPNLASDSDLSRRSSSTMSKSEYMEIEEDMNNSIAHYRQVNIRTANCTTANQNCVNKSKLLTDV
The nature of data set [2]: Neurotoxicity in C57BL/6J mouse corpus callosum assessed as effect on amplitude of unmyelinated axon N2 wave at 10 uM relative to baseline. As to conditions: ex_vivo. In kind it is toxicity, tissue-based. The method, boiled down: (§1)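 Male C57BL/6J mice (16 weeks old) kept on normal diet for 8 weeks (n = 5). Coronal slices (400 µm) containing hippocampus. CC stimulated monopolarly at 0.033 Hz (100 µs); field cAPs recorded on contralateral CC at 40–50% maximum response. After 10 min of stable baseline, compound applied at 1 or 10 µM from 10 mM aCSF stock. Mean ± SEM; n = animals.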

For data set [3], the species on record is Mus musculus. Briefly: (§2) Neuroprotective activity against cuprizone-induced demyelination in C57BL/6J mouse corpus callosum assessed as improvement in neuronal conduction by measuring increase in amplitude of unmyelinated axon N2 wave at 10 uM relative to baseline. In kind it is functional. The procedure, abridged:
(§3)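 Male C57BL/6J mice (16 weeks old) fed chow with 0.2% cuprizone for 8 weeks (n = 7). Coronal slices (400 µm) containing hippocampus. CC stimulated monopolarly at 0.033 Hz (100 µs); extracellular field cAPs recorded on contralateral CC at 40–50% maximum response. After 10 min of stable baseline, compound applied at 1 or 10 µM from 10 mM aCSF stock. Mean ± SEM; n = animals.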

Data set [4] in a line: Neurotoxicity in C57BL/6J mouse corpus callosum assessed as effect on amplitude of unmyelinated axon N2 wave at 1 uM relative to baseline. As to conditions: ex_vivo. It counts as toxicity, tissue-based. The procedure, abridged: as §1
The species named for data set [5] is Mus musculus. Briefly: (§4) Neuroprotective activity against cuprizone-induced demyelination in C57BL/6J mouse corpus callosum assessed as improvement in neuronal conduction by measuring increase in amplitude of unmyelinated axon N2 wave at 1 uM relative to baseline. In kind it is functional. The method, boiled down: as §3
Data set [6] concerns the target Potassium voltage-gated channel subfamily A member 3 (Rattus norvegicus) (UniProt P15384). The data set can be described thus: Inhibition of recombinant rat Kv1.3 expressed in HEK293 cells at 10 uM at -90 mV holding potential by whole cell patch clamp Qpatch method relative to control. In kind it is cell-based. The procedure, abridged: (§5)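 HEK-293 cells carrying Kv1 channels, either stably expressed (Kv1.1, 1.2, 1.3, 1.4, 1.6, tandem Kv1.1 or 1.2 homotetramers) or transiently transfected (concatemers). Currents were recorded by automated whole-cell clamp with 2-3 MΩ pin-holes. Bath solution (mM): 135 NaCl, 5 KCl, 2 CaCl2, 2 MgCl2, 5 Hepes, 10 sucrose, pH 7.4. Holding potential was −90 mV, with steps to +20 mV for 300 ms. The 10 mM stocks were made in extracellular solution and diluted before use. The readout was steady-state current averaged after 200 ms, and peak current for Kv1.4.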
In general terms: The patch-clamp technique gives a direct electrical read-out from membranes.

The target in data set [7] is Kv1.2 (Rattus norvegicus, UniProt P63142). Briefly: Inhibition of recombinant rat Kv1.2 expressed in HEK293 cells at 10 uM at -90 mV holding potential by whole cell patch clamp Qpatch method relative to control. It counts as cell-based. As to conditions: HEK293 cells expressing recombinant rat Kv1.2. The method, boiled down:
as §5

The target in data set [8] is Kv1.6 (Rattus norvegicus, UniProt P17659). Briefly: Inhibition of recombinant rat Kv1.6 expressed in HEK293 cells at 10 uM at -90 mV holding potential by whole cell patch clamp Qpatch method relative to control. It counts as cell-based. As to conditions: HEK293 cells expressing recombinant rat Kv1.6. The method, boiled down: as §5
Kv1.6, sequence (P17659 whole entry): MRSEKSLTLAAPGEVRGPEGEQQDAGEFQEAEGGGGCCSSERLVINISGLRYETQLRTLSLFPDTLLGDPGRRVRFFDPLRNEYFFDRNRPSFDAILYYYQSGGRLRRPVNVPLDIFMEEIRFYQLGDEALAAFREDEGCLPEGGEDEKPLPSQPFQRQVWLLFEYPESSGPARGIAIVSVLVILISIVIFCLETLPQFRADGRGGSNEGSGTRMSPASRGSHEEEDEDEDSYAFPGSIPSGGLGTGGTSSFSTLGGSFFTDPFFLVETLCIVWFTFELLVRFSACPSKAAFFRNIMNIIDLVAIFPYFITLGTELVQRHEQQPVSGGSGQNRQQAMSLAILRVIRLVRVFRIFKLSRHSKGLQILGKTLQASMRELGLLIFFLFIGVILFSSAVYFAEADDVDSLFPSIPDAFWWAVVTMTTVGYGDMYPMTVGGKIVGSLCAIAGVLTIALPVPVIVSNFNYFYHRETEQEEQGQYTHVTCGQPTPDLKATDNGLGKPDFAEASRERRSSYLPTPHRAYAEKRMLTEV
For data set [9], the target named is Kv1.4 (Rattus norvegicus, UniProt P15385). Briefly: Inhibition of recombinant rat Kv1.4 expressed in HEK293 cells at 10 uM at -90 mV holding potential by whole cell patch clamp Qpatch method relative to control. As to conditions: HEK293 cells expressing recombinant rat Kv1.4. It counts as cell-based. The procedure, abridged: as §5
Kv1.4, sequence (P15385 whole entry): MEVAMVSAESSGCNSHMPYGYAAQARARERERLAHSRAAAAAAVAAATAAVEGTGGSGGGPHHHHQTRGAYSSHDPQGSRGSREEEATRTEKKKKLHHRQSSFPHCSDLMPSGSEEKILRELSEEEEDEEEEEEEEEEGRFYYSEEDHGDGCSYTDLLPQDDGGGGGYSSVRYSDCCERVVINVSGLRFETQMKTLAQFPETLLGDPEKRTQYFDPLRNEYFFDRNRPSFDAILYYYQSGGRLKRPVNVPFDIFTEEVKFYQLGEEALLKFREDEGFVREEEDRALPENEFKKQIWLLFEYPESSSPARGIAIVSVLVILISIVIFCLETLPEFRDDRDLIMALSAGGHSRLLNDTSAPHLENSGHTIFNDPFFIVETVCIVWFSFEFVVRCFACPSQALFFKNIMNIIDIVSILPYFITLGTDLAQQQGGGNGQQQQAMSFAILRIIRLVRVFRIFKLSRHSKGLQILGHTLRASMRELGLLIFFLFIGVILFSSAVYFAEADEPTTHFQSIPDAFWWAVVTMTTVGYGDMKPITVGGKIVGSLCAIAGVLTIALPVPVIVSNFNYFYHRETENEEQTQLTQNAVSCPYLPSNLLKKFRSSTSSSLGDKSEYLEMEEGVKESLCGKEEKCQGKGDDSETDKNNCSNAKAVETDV
The target in data set [10] is Potassium voltage-gated channel subfamily A member 1 (Rattus norvegicus) (UniProt P10499). The data set can be described thus: Inhibition of recombinant rat Kv1.1 expressed in HEK293 cells at 10 uM at -90 mV holding potential by whole cell patch clamp Qpatch method relative to control. In kind it is cell-based. The method, boiled down: as §5
Potassium voltage-gated channel subfamily A member 1 (Rattus norvegicus), sequence (P10499 whole entry): as the sequence (Q09470 whole entry) above, with V9A, V202I, N213T, M449I, V471A, A476G, T480A, A481T, N482D counted along it
The subject of data set [11] is HEK293. The data set can be described thus: Phototoxicity against HEK293 cells under UV irradiation. In kind it is cell-based. As to conditions: human.
The target in data set [12] is T2, Potassium voltage-gated channel subfamily A member 1 (Rattus norvegicus, UniProt P10499). The data set can be described thus: Inhibition of recombinant rat Kv1.1 expressed in HEK293 cells at -90 mV holding potential by whole cell patch clamp Qpatch method. In kind it is cell-based. The procedure, abridged:
as §5

The target of data set [13] is T3, Potassium voltage-gated channel subfamily A member 1/2 (Kv1.1/Kv1.2) (Rattus norvegicus, UniProt P10499+P63142). The data set can be described thus: Inhibition of recombinant rat Kv1.1/Kv(1.2)3 expressed in HEK293 cells at -90 mV holding potential by whole cell patch clamp Qpatch method. It counts as cell-based. The method, boiled down:
as §5

Data set [14] concerns the target T4, Potassium voltage-gated channel subfamily A member 1/2 (Kv1.1/Kv1.2) (Rattus norvegicus) (UniProt P10499+P63142). The data set can be described thus: Inhibition of recombinant rat Kv1.2/1.1/1.2/1.1 expressed in HEK293 cells at 10 uM at -90 mV holding potential by whole cell patch clamp Qpatch method relative to control. It counts as cell-based. The method, boiled down: as §5

In data set [15] the target is Potassium voltage-gated channel subfamily A member 2 (Rattus norvegicus, UniProt P63142). The data set can be described thus: Inhibition of recombinant rat Kv1.2(4) expressed in HEK293 cells at -90 mV holding potential by whole cell patch clamp Qpatch method. It counts as cell-based. The procedure, abridged: as §5
Potassium voltage-gated channel subfamily A member 2, sequence (P63142 whole entry): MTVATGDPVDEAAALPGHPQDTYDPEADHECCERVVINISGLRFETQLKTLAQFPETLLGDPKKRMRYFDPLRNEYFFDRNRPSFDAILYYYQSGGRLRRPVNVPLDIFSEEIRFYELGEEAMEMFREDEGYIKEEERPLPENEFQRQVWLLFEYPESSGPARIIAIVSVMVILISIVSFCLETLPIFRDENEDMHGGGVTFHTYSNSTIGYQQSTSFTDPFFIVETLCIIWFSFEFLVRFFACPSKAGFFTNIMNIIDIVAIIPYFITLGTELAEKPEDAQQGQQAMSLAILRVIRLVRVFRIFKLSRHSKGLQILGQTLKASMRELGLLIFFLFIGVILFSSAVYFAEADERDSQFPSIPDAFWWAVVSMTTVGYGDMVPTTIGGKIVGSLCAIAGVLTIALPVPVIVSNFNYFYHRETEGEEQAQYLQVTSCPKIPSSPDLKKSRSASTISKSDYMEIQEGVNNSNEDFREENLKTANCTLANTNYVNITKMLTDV
Data set [16] has as its target T3, Potassium voltage-gated channel subfamily A member 1/2 (Kv1.1/Kv1.2). Briefly: Inhibition of recombinant rat Kv(1.1)3/Kv1.2 expressed in HEK293 cells at -90 mV holding potential by whole cell patch clamp Qpatch method. It counts as cell-based. The method, boiled down: as §5
The target in data set [17] is Potassium voltage-gated channel subfamily A member 1 (Rattus norvegicus) (UniProt P10499). Briefly: Inhibition of recombinant rat Kv1.1 expressed in HEK293 cells assessed as shift of half maximal vale for activation at 10 uM at -90 mV holding potential by whole cell patch clamp Qpatch method. It counts as cell-based.
The nature of data set [18]: Partition coefficient, logP of the compound. In kind it is physicochemical. As to conditions: octanol/water.
Data set [19] deals with T2, Potassium voltage-gated channel subfamily A member 1. The data set can be described thus: Inhibition of recombinant rat Kv(1.1)4 expressed in HEK293 cells at -90 mV holding potential by whole cell patch clamp Qpatch method. In kind it is cell-based. The method, boiled down: as §5
Data set [20] addresses Potassium voltage-gated channel subfamily A member 1 (Rattus norvegicus) (UniProt P10499). Briefly: Inhibition of recombinant rat Kv1.1 concatamer expressed in HEK293 cells assessed as time constant for activation of Kv1.1 channel current at -90 mV holding potential by whole cell patch clamp Qpatch method (reference value: 2.2 +/- 0.1 ms). In kind it is cell-based.
Data set [21] has as its target T4, Potassium voltage-gated channel subfamily A member 1/2 (Kv1.1/Kv1.2) (Rattus norvegicus). The data set can be described thus: Inhibition of recombinant rat Kv1.2/1.2/1.1/1.1 expressed in HEK293 cells at 10 uM at -90 mV holding potential by whole cell patch clamp Qpatch method relative to control. It counts as cell-based. The method, boiled down: as §5
Data set [22] deals with T1, Potassium voltage-gated channel subfamily A member 1. Briefly: Inhibition of Kv1.1 (unknown origin) expressed in HEK293 cells by whole cell patch clamp Qpatch method. It counts as cell-based. The method, boiled down: as §5
The target in data set [23] is Potassium voltage-gated channel subfamily A member 1 (Rattus norvegicus) (UniProt P10499). Briefly: Inhibition of recombinant rat Kv1.1 expressed in HEK293 cells assessed as time constant for activation of Kv1.1 channel current at 10 uM at -90 mV holding potential by whole cell patch clamp Qpatch method (reference value: 1.9 +/- 0.15 ms). It counts as cell-based.
Data set [24] can be described thus: as §2. In kind it is functional. The method, boiled down: as §3
Data set [25] deals with T4, Potassium voltage-gated channel subfamily A member 1/2 (Kv1.1/Kv1.2) (Rattus norvegicus). The data set can be described thus: Inhibition of recombinant rat Kv1.1/1.1/1.2/1.2 expressed in HEK293 cells at 10 uM at -90 mV holding potential by whole cell patch clamp Qpatch method relative to control. It counts as cell-based. The method, boiled down: as §5
The nature of data set [26]: as §4. In kind it is functional. The method, boiled down:
as §3

Data set [27] concerns the target T4, Potassium voltage-gated channel subfamily A member 1/2 (Kv1.1/Kv1.2) (Rattus norvegicus). Briefly: Inhibition of recombinant rat Kv(1.1)3/Kv1.2 expressed in HEK293 cells assessed as time constant for activation of Kv1.1 channel current at 10 uM at -90 mV holding potential by whole cell patch clamp Qpatch method (reference value: 3.1 +/- 0.2 ms). It counts as cell-based.

Data set [28] has the same target. Briefly: Inhibition of recombinant rat Kv(1.1)2/Kv(1.2)2 expressed in HEK293 cells assessed as time constant for activation of Kv1.1 channel current at 10 uM at -90 mV holding potential by whole cell patch clamp Qpatch method (reference value: 2.8 +/- 0.4 ms). It counts as cell-based.
Data set [29] concerns the target T3, Potassium voltage-gated channel subfamily A member 1/2 (Kv1.1/Kv1.2). The data set can be described thus: Inhibition of recombinant rat Kv(1.1)2/Kv(1.2)2 expressed in HEK293 cells at -90 mV holding potential by whole cell patch clamp Qpatch method. In kind it is cell-based. The procedure, abridged: as §5

What is called IC50 is the concentration that gives 50% inhibition. One may read the inhibition as the relative decrease from the control value, in per cent. Broadly, the logP is the decadic logarithm of the partition coefficient of the neutral form, usually between octanol and water.

Kv1.2, sequence (P63142 whole entry): as above
T2 sequence (P10499 whole entry): as the sequence (Q09470 whole entry) above, with V9A, V202I, N213T, M449I, V471A, A476G, T480A, A481T, N482D counted along it
T4 sequence (P10499 whole entry, looked up): as the sequence (Q09470 whole entry) above, with V9A, V202I, N213T, M449I, V471A, A476G, T480A, A481T, N482D counted along it
T4 sequence (P63142 whole entry, looked up): as the sequence (P63142 whole entry) above
Potassium voltage-gated channel subfamily A member 3 (Rattus norvegicus), sequence (P15384 whole entry): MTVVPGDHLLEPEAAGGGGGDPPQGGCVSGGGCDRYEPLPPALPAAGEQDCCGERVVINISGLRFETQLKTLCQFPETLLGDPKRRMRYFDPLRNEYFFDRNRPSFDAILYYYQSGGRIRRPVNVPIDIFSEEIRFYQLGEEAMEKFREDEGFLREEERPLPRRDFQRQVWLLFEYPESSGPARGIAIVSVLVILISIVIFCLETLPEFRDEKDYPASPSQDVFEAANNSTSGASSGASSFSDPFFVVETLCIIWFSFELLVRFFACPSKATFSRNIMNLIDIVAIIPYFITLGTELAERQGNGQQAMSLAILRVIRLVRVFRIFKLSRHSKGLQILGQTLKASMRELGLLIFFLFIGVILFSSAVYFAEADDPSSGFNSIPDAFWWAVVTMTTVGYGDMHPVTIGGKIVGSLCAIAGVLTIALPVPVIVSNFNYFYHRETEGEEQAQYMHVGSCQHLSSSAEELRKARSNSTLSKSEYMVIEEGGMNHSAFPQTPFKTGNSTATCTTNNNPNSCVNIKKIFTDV

In data set [1], `COc1ccc([C@@H]2Sc3ccccc3N(CCN(C)C)C(=O)[C@@H]2OC(C)=O)cc1` [DILTIAZEM] came in with an IC50 of 144 µM.
Turning to `Nc1ccncc1` [DALFAMPRIDINE], the Activity in data set [2] worked out at 105.7%; in data set [4], 105.3%. In addition, the outcome in data set [3] and in data set [5] was inactive.
In data set [1], `COc1cc(CNC(=O)CCCC/C=C/C(C)C)ccc1O` [CAPSAICIN] yielded an IC50 of 29 µM.
For `Cc1ccc(C(c2ccc(C)cc2)(c2ccc(C(=O)NCCCN)[nH]2)c2ccc(C(=O)NCCCN)[nH]2)cc1.Cl.Cl`, the inhibition in data set [6] turned out to be 32%; in data set [10], 35%. Also, the results for the inhibition at 10 µM in [7], in [8] and in data set [9] were 6%, 5% and 16%, respectively. Besides, the Activity result in [11] was “Non-Toxic”.
For `Cc1ccc(C(c2ccc(C)cc2)(c2ccc(C(=O)NCCN)[nH]2)c2ccc(C(=O)NCCN)[nH]2)cc1.Cl.Cl`, the inhibition in data set [6] turned out to be 15%; in data set [14], 15%; in data set [21] it was 15%; in [10], 40%; in data set [25] it was 13%. In addition, the IC50 in [12] was 16 µM; in data set [13] it was > 100 µM; in data set [15], > 100 µM; in [16], 54 µM; in data set [19] it was 14 µM; in [22], 16 µM. Besides, the IC50 in [29] worked out at 57 µM. For the same molecule, the Activity in data set [2] is reported as 102.6%; in [11], “Non-Toxic”; in [24], 127.8%; in data set [4], 100.9%; in data set [26], 108.2%. The V1/2 in [17] turned out to be 40 mV. Besides, in data set [18], the logP is -1.05. Also, the inhibition at 10 µM is 1% in [7], 1% in data set [8] and 5% in data set [9]. For the same molecule, the TIME was 5.42e-06 h in [20], 5.64e-06 h in data set [23], 3.89e-06 h in data set [27] and 5e-06 h in data set [28].
Consider `O=C(NCC1CCCCN1)c1cc(OCC(F)(F)F)ccc1OCC(F)(F)F` (stereo not drawn) [FLECAINIDE], for which the IC50 in data set [1] turned out to be 209 µM.
Still for that read-out and setting: the same measure for `CC[N+](CC)(CC)CC` [TETRYLAMMONIUM]: 30 µM.
Regarding `Cc1ccc(C(c2ccc(C)cc2)(c2ccc(C(=O)NCCCCN)[nH]2)c2ccc(C(=O)NCCCCN)[nH]2)cc1.Cl.Cl`, the inhibition in [6] and in data set [10] was 8% in each case. Besides, the inhibition at 10 µM in data set [7] amounted to 3%; in [8], 4%; in data set [9], 3%. The Activity entry in data set [11] is listed as “Non-Toxic”.
For the molecule `CC(C)(C)OC(=O)NCCNC(=O)c1ccc(-c2c3nc(c(-c4ccc(C(=O)NCCNC(=O)OC(C)(C)C)cc4)c4ccc([nH]4)c(-c4ccc(C(=O)NCCNC(=O)OC(C)(C)C)cc4)c4nc(c(-c5ccc(C(=O)NCCNC(=O)OC(C)(C)C)cc5)c5ccc2[nH]5)C=C4)C=C3)cc1`, the IC50 in data set [12] is 13 µM.
In the case of `COC(=O)C1=C(C)NC(C)=C(C(=O)OC)C1c1ccccc1[N+](=O)[O-]` [NIFEDIPINE], the IC50 in data set [1] is 96 µM.
